Consider two molecules from ChEMBL document CHEMBL4145530, “Design, synthesis and pharmacological evaluation of N-benzyl-piperidinyl-aryl-acylhydrazone derivatives as donepezil hybrids: Discovery of novel multi-target anti-alzheimer prototype drug candidates” (Eur J Med Chem, 2018).

SMILES strings stand for the structures. The source made the active and inactive calls. The calls are words filed in the database; no cut-off is given here.

Data set [1] has as its system Mus musculus. Description: Anti-inflammatory activity in C57Bl/6 mouse model of amyloid beta (1 to 42) oligomer-induced neuroinflammation assessed as inhibition of microgliosis in CA1 region of ipsilateral hippocampus at 100 mg/kg, ip pretreated for 1.5 hrs followed by amyloid beta (1 to 42) oligomer addition and measured after 7 days by Iba-1 staining based assay. The format is functional, organism-based. A digest of the protocol: (§1)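 Male C57Bl/6 mice (25–30 g) got 100 mg/kg i.p. or vehicle 1.5 h before a unilateral right-hippocampal injection of Aβ1-42 oligomers (400 pmol/0.5 µL) or PBS. The oligomers were made by diluting the DMSO stock into PBS at 40 µM and holding at 4 °C for 48 h. After 7 days, brain sections were stained for Iba-1 (antigen retrieval, fluorescent secondary) and five CA1 images per hippocampus were taken; pixel density was read, n=10.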

The subject of data set [2] is Mus musculus. Description: Anti-inflammatory activity in C57Bl/6 mouse model of amyloid beta (1 to 42) oligomer-induced neuroinflammation assessed as inhibition of neurodegeneration in CA1 region of ipsilateral hippocampus at 100 mg/kg, ip pretreated for 1.5 hrs followed by amyloid beta (1 to 42) oligomer addition and measured after 7 days by Fluoro-Jade C staining based fluorescence microscopic assay. It counts as functional, organism-based. A digest of the protocol:
(§2)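 C57Bl/6 male mice were dosed i.p. at 100 mg/kg 1.5 h before stereotactic right intrahippocampal Aβ1-42 oligomer injection (400 pmol/0.5 µL), with PBS as control. After 7 days, hippocampal sections were stained with Fluoro-Jade C (0.0001%) after NaOH/ethanol and permanganate steps. Five CA1 images per hippocampus were imaged under fluorescence and pixel intensity quantified, n=10.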

Data set [3] concerns Mus musculus. Put plainly: Inhibition of serum COX1 level in Swiss mouse model of carragenan-induced paw edema at 100 mM/kg, po pretreated for 1 hr followed by carrageenan treatment measured after 3 hrs by ELISA. The format is functional. A digest of the protocol:
(§3)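 Swiss mice (n=8) received compound (100 mM/kg) or vehicle orally 1 h before intraplantar carrageenan; indomethacin was the positive control. Three hours later, blood was drawn from the heart under chloral hydrate anaesthesia and serum was collected. COX-1 and COX-2 protein was measured by sandwich ELISA read at 450 nm and expressed as percent COX level.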

For data set [4], the system named is SH-SY5Y. Description: cells. It counts as ADME, cell-based. As to conditions: Homo sapiens, 24 h.
Data set [5] deals with Mus musculus. Description: Proinflammatory activity in C57Bl/6 mouse model of amyloid beta (1 to 42) oligomer-induced neuroinflammation assessed as induction of microgliosis in CA1 region of contralateral hippocampus at 100 mg/kg, ip pretreated for 1.5 hrs followed by amyloid beta (1 to 42) oligomer addition and measured after 7 days by Iba-1 staining based assay. The format is organism-based. As to conditions: in vivo, 168 h. The procedure, abridged:
as §1

Data set [6] has as its system Mus musculus. Description: Inhibition of serum COX2 level in Swiss mouse model of carragenan-induced paw edema at 100 mM/kg, po pretreated for 1 hr followed by carrageenan treatment measured after 3 hrs by ELISA. It counts as functional. A digest of the protocol: as §3
Background: In an ELISA, binding on a coated surface is turned into a signal by an enzyme label.

Another data set has as its system THP-1. Description: Anti-inflammatory activity in human THP1 cells assessed as inhibition of LPS-induced IL-1beta production at 10 uM after 24 hrs by ELISA relative to control. The format is functional. As to conditions: THP-1, 24 h. The procedure, abridged: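 Human monocytic THP-1 cells (5×10^5 cells/mL) were given LPS 1 µg/mL with or without compound at 10 µM for 24 h. Cells were spun out at 500 × g and the medium kept at −80 °C. Secreted IL-1β and TNFα were measured with high-sensitivity ELISA. Three independent experiments.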

For data set [7], the target named is Cholinesterase (Equus caballus) (UniProt P81908). Put plainly: (§4) Inhibition of […] preincubated for 10 mins followed by substrate addition by Ellman's method. Background: DTNB colorimetry detects thiols as they appear.
Chain of Cholinesterase (Equus caballus) (P81908 whole entry): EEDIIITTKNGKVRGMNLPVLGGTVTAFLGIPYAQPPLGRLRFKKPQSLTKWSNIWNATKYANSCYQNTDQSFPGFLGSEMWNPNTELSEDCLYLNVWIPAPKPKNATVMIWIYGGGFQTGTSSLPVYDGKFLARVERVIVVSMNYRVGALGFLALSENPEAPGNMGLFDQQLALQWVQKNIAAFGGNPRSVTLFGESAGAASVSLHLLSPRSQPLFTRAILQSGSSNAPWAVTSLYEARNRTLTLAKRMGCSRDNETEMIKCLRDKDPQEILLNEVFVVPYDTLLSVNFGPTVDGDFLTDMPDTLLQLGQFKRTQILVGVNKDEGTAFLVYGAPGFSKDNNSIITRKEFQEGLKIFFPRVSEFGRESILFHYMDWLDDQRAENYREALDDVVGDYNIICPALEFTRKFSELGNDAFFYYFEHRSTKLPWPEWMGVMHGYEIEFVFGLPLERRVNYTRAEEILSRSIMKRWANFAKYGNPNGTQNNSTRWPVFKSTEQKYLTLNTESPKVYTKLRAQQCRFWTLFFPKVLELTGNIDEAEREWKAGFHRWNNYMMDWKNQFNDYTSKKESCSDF
For the next data set, the target named is Cholinesterase (Equus caballus, UniProt P81908). Described as §4.
Chain of Cholinesterase (P81908 whole entry): as above
Data set [8] deals with SH-SY5Y. Put plainly: Neuroprotection in human SH-SY5Y cells assessed as inhibition of amyloid beta (1 to 42) oligomer-induced early neurotoxic event by measuring decrease in MTT formazan exocytosis at 10 uM after 4 hrs by microscopic method. It counts as functional, cell-based. A digest of the protocol: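 SH-SY5Y cells (3×10^4/well) were grown 24 h, then co-treated with compound and Aβ1-42 oligomers (10 µM) for 4 h at 37 °C. Medium was replaced by MTT in PBS for 2 h. Needle-like exocytosed formazan crystals on the cell surface were assessed by light microscopy. Three independent experiments.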

Another data set relates to PBMC. Description: cells. It counts as ADME, cell-based. As to conditions: Homo sapiens, 6 h.
For data set [9], the system named is Mus musculus. Description: Anti-inflammatory activity in Swiss mouse assessed as reduction in carrageenan-induced paw edema by measuring paw volume […] po pretreated for 1 hr followed by carrageenan injection and measured after 1 to 5 hrs by plethysmometric method (reference value: 67.73 +/- 4.2 uL). The format is functional. A digest of the protocol: (§5)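 Male Swiss mice (22–28 g) were fasted overnight and dosed orally with vehicle (2% DMSO in sterile saline), compound or indomethacin 1 h before intraplantar carrageenan. Groups (n=10) were matched on basal paw volume. Right hind paw volume was read by plethysmometer at 1, 3 and 5 h and expressed as change from basal.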
(Carrageenan injected into the paw causes an acute inflammation.)

Data set [10] in a line: Selectivity ratio of compound effect for inhibition of human COX2 to compound effect for inhibition of ovine COX1. A digest of the protocol: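 COX-1 or COX-2 with heme was preincubated 120 min with compound (10 µM) in assay buffer. Arachidonic acid and a chemiluminescent substrate were then added at room temperature and peroxidative activity was read for 5 s; ibuprofen was the reference. Selectivity index was taken as the ratio of maximum COX-2 inhibition to COX-1 inhibition. Two independent experiments.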

The target of data set [11] is Acetylcholinesterase (Electrophorus electricus) (UniProt O42275). Description: Inhibition of electric eel AChE at 100 uM using acetylthiocholine iodide as substrate preincubated for 10 mins followed by substrate addition by Ellman's method relative to control.
Chain of Acetylcholinesterase (Electrophorus electricus) (O42275 24-633 limits assumed): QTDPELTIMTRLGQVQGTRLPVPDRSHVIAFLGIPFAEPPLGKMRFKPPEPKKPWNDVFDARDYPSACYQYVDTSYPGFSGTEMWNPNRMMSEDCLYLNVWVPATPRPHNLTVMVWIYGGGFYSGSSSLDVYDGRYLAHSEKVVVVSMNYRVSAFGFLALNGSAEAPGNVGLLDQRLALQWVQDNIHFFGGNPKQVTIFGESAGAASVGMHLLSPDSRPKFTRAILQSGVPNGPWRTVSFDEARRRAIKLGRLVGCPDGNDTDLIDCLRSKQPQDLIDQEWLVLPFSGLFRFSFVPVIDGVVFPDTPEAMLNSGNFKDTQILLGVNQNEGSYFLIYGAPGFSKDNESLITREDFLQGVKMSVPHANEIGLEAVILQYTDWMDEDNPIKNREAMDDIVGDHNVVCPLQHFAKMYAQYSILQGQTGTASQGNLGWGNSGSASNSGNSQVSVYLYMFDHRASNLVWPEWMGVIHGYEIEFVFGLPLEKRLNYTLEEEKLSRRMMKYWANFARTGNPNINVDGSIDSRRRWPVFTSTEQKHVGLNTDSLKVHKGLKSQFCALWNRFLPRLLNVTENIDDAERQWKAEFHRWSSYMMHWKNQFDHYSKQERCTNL
Data set [12] relates to Mus musculus. Description: Anti-inflammatory activity in po dosed Swiss mouse assessed as reduction in carrageenan-induced paw edema pretreated for 1 hr followed by carrageenan injection and measured after 1 to 5 hrs by plethysmometric method. The format is functional. As to conditions: read-out: ID50 (the source's name). The procedure, abridged:
as §5

The test system of data set [13] is Mus musculus. Description: Toxicity in C57Bl/6 mouse model of amyloid beta (1 to 42) oligomer-induced neuroinflammation assessed as induction of neurodegeneration in CA1 region of ipsilateral hippocampus at 100 mg/kg, ip pretreated for 1.5 hrs followed by amyloid beta (1 to 42) oligomer addition and measured after 7 days by Fluoro-Jade C staining based fluorescence microscopic assay. As to conditions: in vivo, 168 h. The format is organism-based. A digest of the protocol: as §2

`O=C(N/N=C/c1ccc(Cl)cc1)c1ccc(CN2CCCC(O)C2)cc1` (stereo not given): the inhibition result in the data set with Mus musculus [1], in the data set with Mus musculus [2] and in the data set on SH-SY5Y [8] was “Active” in each case. The entries for the “inhibition (INH)” value in the data set on Mus musculus [3] and with Mus musculus [6] were 27% and 42%, respectively. The IC50 – broadly, the concentration needed to halve the response being measured – was more than 80 µM in the data set on SH-SY5Y [4], 48.2 µM against Cholinesterase and more than 100 µM in the data set with PBMC. The Activity result is “Non-Toxic” with Mus musculus [5] and 17.14 µL in the data set on Mus musculus [9]. For the same molecule, in the data set with THP-1, the inhibition (as a rule, the share of the control response that was lost under treatment) at 10 µM turned out to be 29%. The inhibition entry in data set [7] was “Dose-dependent effect”; in data set [11] it was more than 60%. The Selectivity ratio in data set [10] was determined as 1.27. Besides, the ED50 in the data set on Mus musculus [12] was 8.76 µmol/kg.

As for `O=C(N/N=C/c1ccc(F)cc1)c1ccc(CN2CCCC(O)C2)cc1` (stereo not given), the inhibition result with Mus musculus [1] is “Active”. Also, the inhibition result in the data set with Mus musculus [2] was “inactive”. For the same molecule, the “inhibition (INH)” value with Mus musculus [3] amounted to 34%; in the data set with Mus musculus [6], 25%. The Activity entry in the data set on Mus musculus [13] was “Toxic”; in the data set on Mus musculus [5], “Non-Toxic”; in the data set on Mus musculus [9], 20 µL. The IC50 in the data set on SH-SY5Y [4] is more than 80 µM; against Cholinesterase, 39 µM; in the data set on PBMC, more than 100 µM. Besides, in the data set with THP-1, the inhibition at 10 µM was determined as 31%. The results for the inhibition result in data set [7] and in data set [11] were “Dose-dependent effect” and more than 60%, respectively. For the same molecule, the Selectivity ratio in [10] came to 0.83. Further, the ED50 with Mus musculus [12] was found to be 4.66 µmol/kg.
